PMC3945061 (Pain, 2013)

How the values were obtained:
pain / nociception = conditions: cited from earlier work
[1] = test system: DRG neurons from Mrg KO mice; assay: Calcium imaging, DRG neurons from Mrg KO mice; format: cell-based, mouse; conditions: capsaicin 0.5 μM, positive control, after JHU58
In short: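 Mrg KO mice: 845 kb chromosome 7 deletion covering 12 Mrg genes incl. MrgC11, backcrossed to C57BL/6 at least five generations. DRGs from 3–4-week-old mice were enzyme-dissociated at 37°C, plated on poly-D-lysine/laminin coverslips, and used within 24 h. Fura-2 AM loading for 30 min in the dark at room temperature; 340/380 nm ratio imaging; bath drug application; experimenter blinded to genotype.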

[2] = test system: SNL rats (mechanical hypersensitivity); assay: Paw withdrawal threshold; format: in vivo, rat; conditions: intrathecal FMRFamide 2 mM, 10 μl, n=7, 30 and 60 minutes
In short: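 Male Sprague-Dawley rats (200–350 g) had the left L5 spinal nerve ligated with 6-0 silk and cut distally. They were tested 4–5 weeks later via an intrathecal PE-10 catheter inserted through the atlanto-occipital membrane, with compound diluted in saline. Ipsilateral plantar PWT was measured by the up-down method (von Frey 0.38–13.1 g, 4–6 s) using the Dixon formula. Tests ran in the morning, blinded.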

rats (lower limbs) = assay: Motor paralysis after intrathecal injection; format: in vivo, rat; conditions: intrathecal lidocaine 400 μg/20 μl

Compound: COc1cc(CNC(=O)CCCC/C=C/C(C)C)ccc1O [capsaicin]
- Effect on pain, peripheral versus central application (pain / nociception; capsaicin): induces burning pain in the periphery, but it inhibits pain when applied centrally
- DRG neurons from Mrg KO mice with an increase in [Ca2+]i [1]: 32%

Compound: γ^2-MSH
- Effect on nociception (acute and inflammatory pain models) (pain / nociception; systemic and intrathecal injections): produce pronociceptive effects in acute pain models and contribute to heat hyperalgesia in an inflammatory pain model

Compound: FMRFamide
- Mechanical hypersensitivity, ipsilateral PWT [2]: inhibited mechanical hypersensitivity in the ipsilateral hindpaw of SNL rats

Compound: CCN(CC)CC(=O)Nc1c(C)cccc1C [lidocaine]
- Motor paralysis of the lower limbs (rats (lower limbs)): temporary motor paralysis of the lower limbs
